In ChEMBL document CHEMBL4052595, “Application of Residual Dipolar Couplings and Selective Quantitative NOE to Establish the Structures of Tetranortriterpenoids from Xylocarpus rumphii” (J Nat Prod, 2017):
Active and inactive are the calls of the source.

Legend:
Type in all cases: functional, cell-based
UACC-257 = experiment: Growth inhibition of human UACC257 cells at 10^-5 M incubated for 48 hrs by sulforhodamine B assay
How it was run: (§1)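 Tested at a single concentration of 1 × 10−5 M as part of the NCI59 cell-line one-dose screen.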

SK-MEL-28 = experiment: Growth inhibition of human SK-MEL-28 cells at 10^-5 M incubated for 48 hrs by sulforhodamine B assay
How it was run: (§2)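 Run in the NCI59 one-dose cell-line screen, with each compound tested at a single concentration of 1 × 10−5 M.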

MDA-MB-231 = experiment: Growth inhibition of human MDA-MB-231 cells at 10^-5 M incubated for 48 hrs by sulforhodamine B assay; how it was run: as §2
KM12 = experiment: Growth inhibition of human KM12 cells at 10^-5 M incubated for 48 hrs by sulforhodamine B assay; how it was run: as §2
CCRF-CEM = experiment: Growth inhibition of human CCRF-CEM cells at 10^-5 M incubated for 48 hrs by sulforhodamine B assay; how it was run: as §2
RXF 393 = experiment: Growth inhibition of human RXF393 cells at 10^-5 M incubated for 48 hrs by sulforhodamine B assay; how it was run: as §2
SF-539 = experiment: Growth inhibition of human SF539 cells at 10^-5 M incubated for 48 hrs by sulforhodamine B assay; how it was run: as §2
NCI-H23 = experiment: Growth inhibition of human NCI-H23 cells at 10^-5 M incubated for 48 hrs by sulforhodamine B assay; how it was run: as §2
K562 = experiment: Growth inhibition of human K562 cells at 10^-5 M incubated for 48 hrs by sulforhodamine B assay; how it was run: as §2
LOX IMVI = experiment: Growth inhibition of human LOXIMVI cells at 10^-5 M incubated for 48 hrs by sulforhodamine B assay; how it was run: as §2
HCT-116 = experiment: Growth inhibition of human HCT116 cells at 10^-5 M incubated for 48 hrs by sulforhodamine B assay; how it was run: as §2
A549 = experiment: Growth inhibition of human A549/ATCC cells at 10^-5 M incubated for 48 hrs by sulforhodamine B assay; how it was run: as §2
BT-549 = experiment: Growth inhibition of human BT549 cells at 10^-5 M incubated for 48 hrs by sulforhodamine B assay; how it was run: as §2
SF-268 = experiment: Growth inhibition of human SF268 cells at 10^-5 M incubated for 48 hrs by sulforhodamine B assay; how it was run: as §2
HT-29 = experiment: Growth inhibition of human HT-29 cells at 10^-5 M incubated for 48 hrs by sulforhodamine B assay; how it was run: as §2
ACHN = experiment: Growth inhibition of human ACHN cells at 10^-5 M incubated for 48 hrs by sulforhodamine B assay; how it was run: as §2
SK-MEL-5 = experiment: Growth inhibition of human SK-MEL-5 cells at 10^-5 M incubated for 48 hrs by sulforhodamine B assay; how it was run: as §2
COLO 205 = experiment: Growth inhibition of human COLO205 cells at 10^-5 M incubated for 48 hrs by sulforhodamine B assay; how it was run: as §2
U-251 = experiment: Growth inhibition of human U251 cells at 10^-5 M incubated for 48 hrs by sulforhodamine B assay; how it was run: as §1
786-0 = experiment: Growth inhibition of human 786-0 cells at 10^-5 M incubated for 48 hrs by sulforhodamine B assay; how it was run: as §2
HL-60(TB) = experiment: Growth inhibition of human HL-60(TB) cells at 10^-5 M incubated for 48 hrs by sulforhodamine B assay
How it was run: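 Run in the NCI59 cell-line one-dose screen, with each compound tested at a single concentration of 1 × 10−5 M.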

OVCAR-8 = experiment: Growth inhibition of human OVCAR8 cells at 10^-5 M incubated for 48 hrs by sulforhodamine B assay; how it was run: as §2
SF-295 = experiment: Growth inhibition of human SF295 cells at 10^-5 M incubated for 48 hrs by sulforhodamine B assay; how it was run: as §2
SR = experiment: Growth inhibition of human SR cells at 10^-5 M incubated for 48 hrs by sulforhodamine B assay; how it was run: as §2
HOP-92 = experiment: Growth inhibition of human HOP92 cells at 10^-5 M incubated for 48 hrs by sulforhodamine B assay; how it was run: as §2
NCI-H322M = experiment: Growth inhibition of human NCI-H322M cells at 10^-5 M incubated for 48 hrs by sulforhodamine B assay; how it was run: as §2
M14 = experiment: Growth inhibition of human M14 cells at 10^-5 M incubated for 48 hrs by sulforhodamine B assay; how it was run: as §2
A498 = experiment: Growth inhibition of human A498 cells at 10^-5 M incubated for 48 hrs by sulforhodamine B assay; how it was run: as §2
UO-31 = experiment: Growth inhibition of human UO31 cells at 10^-5 M incubated for 48 hrs by sulforhodamine B assay; how it was run: as §1
SNB-75 = experiment: Growth inhibition of human SNB75 cells at 10^-5 M incubated for 48 hrs by sulforhodamine B assay; how it was run: as §2
HOP-62 = experiment: Growth inhibition of human HOP62 cells at 10^-5 M incubated for 48 hrs by sulforhodamine B assay; how it was run: as §2
EKVX = experiment: Growth inhibition of human EKVX cells at 10^-5 M incubated for 48 hrs by sulforhodamine B assay; how it was run: as §2
MDA-MB-435 = experiment: Growth inhibition of human MDA-MB-435 cells at 10^-5 M incubated for 48 hrs by sulforhodamine B assay; how it was run: as §2
OVCAR-3 = experiment: Growth inhibition of human OVCAR3 cells at 10^-5 M incubated for 48 hrs by sulforhodamine B assay; how it was run: as §2
T47D = experiment: Growth inhibition of human T47D cells at 10^-5 M incubated for 48 hrs by sulforhodamine B assay; how it was run: as §1
SNB-19 = experiment: Growth inhibition of human SNB19 cells at 10^-5 M incubated for 48 hrs by sulforhodamine B assay; how it was run: as §2
TK-10 = experiment: Growth inhibition of human TK10 cells at 10^-5 M incubated for 48 hrs by sulforhodamine B assay; how it was run: as §1
SK-MEL-2 = experiment: Growth inhibition of human SK-MEL-2 cells at 10^-5 M incubated for 48 hrs by sulforhodamine B assay; how it was run: as §2
HCC 2998 = experiment: Growth inhibition of human HCC2998 cells at 10^-5 M incubated for 48 hrs by sulforhodamine B assay; how it was run: as §2
PC-3 = experiment: Growth inhibition of human PC3 cells at 10^-5 M incubated for 48 hrs by sulforhodamine B assay; how it was run: as §2
NCI-H460 = experiment: Growth inhibition of human NCI-H460 cells at 10^-5 M incubated for 48 hrs by sulforhodamine B assay; how it was run: as §2
UACC-62 = experiment: Growth inhibition of human UACC62 cells at 10^-5 M incubated for 48 hrs by sulforhodamine B assay; how it was run: as §1
OVCAR-5 = experiment: Growth inhibition of human OVCAR5 cells at 10^-5 M incubated for 48 hrs by sulforhodamine B assay; how it was run: as §2
CAKI-1 = experiment: Growth inhibition of human Caki1 cells at 10^-5 M incubated for 48 hrs by sulforhodamine B assay; how it was run: as §2
DU-145 = experiment: Growth inhibition of human DU145 cells at 10^-5 M incubated for 48 hrs by sulforhodamine B assay; how it was run: as §2
NCI-H522 = experiment: Growth inhibition of human NCI-H522 cells at 10^-5 M incubated for 48 hrs by sulforhodamine B assay; how it was run: as §2
MOLT-4 = experiment: Growth inhibition of human MOLT4 cells at 10^-5 M incubated for 48 hrs by sulforhodamine B assay; how it was run: as §2
NCI/ADR-RES = experiment: Growth inhibition of human NCI/ADR-RES cells at 10^-5 M incubated for 48 hrs by sulforhodamine B assay; how it was run: as §2
IGROV-1 = experiment: Growth inhibition of human IGROV1 cells at 10^-5 M incubated for 48 hrs by sulforhodamine B assay; how it was run: as §2
SN12C = experiment: Growth inhibition of human SN12C cells at 10^-5 M incubated for 48 hrs by sulforhodamine B assay; how it was run: as §2
OVCAR-4 = experiment: Growth inhibition of human OVCAR4 cells at 10^-5 M incubated for 48 hrs by sulforhodamine B assay; how it was run: as §2
SK-OV-3 = experiment: Growth inhibition of human SKOV3 cells at 10^-5 M incubated for 48 hrs by sulforhodamine B assay; how it was run: as §2
RPMI-8226 = experiment: Growth inhibition of human RPMI8226 cells at 10^-5 M incubated for 48 hrs by sulforhodamine B assay; how it was run: as §2
MCF7 = experiment: Growth inhibition of human MCF7 cells at 10^-5 M incubated for 48 hrs by sulforhodamine B assay; how it was run: as §2
HCT-15 = experiment: Growth inhibition of human HCT15 cells at 10^-5 M incubated for 48 hrs by sulforhodamine B assay; how it was run: as §2
Hs-578T = experiment: Growth inhibition of human Hs 578T cells at 10^-5 M incubated for 48 hrs by sulforhodamine B assay; how it was run: as §2
SW-620 = experiment: Growth inhibition of human SW620 cells at 10^-5 M incubated for 48 hrs by sulforhodamine B assay; how it was run: as §1
NCI-H226 = experiment: Growth inhibition of human NCI-H226 cells at 10^-5 M incubated for 48 hrs by sulforhodamine B assay; how it was run: as §2

Measured: growth inhibition (GI)

CC[C@H](C)C(=O)O[C@@H]1[C@@H]2[C@@H](OC(=O)C(C)C)[C@@]34O[C@]2(O)[C@@](C)([C@@H](CC(=O)OC)C1(C)C)[C@H]3CC[C@]1(C)C4=CC(=O)O[C@H]1c1ccoc1
inactive: UACC-257 | SK-MEL-28 | MDA-MB-231 | KM12 | CCRF-CEM | RXF 393 | SF-539 | NCI-H23 | K562 | LOX IMVI | HCT-116 | A549 | BT-549 | SF-268 | HT-29 | ACHN | SK-MEL-5 | COLO 205 | U-251 | 786-0 | HL-60(TB) | OVCAR-8 | SF-295 | SR | HOP-92 | NCI-H322M | M14 | A498 | UO-31 | SNB-75 | HOP-62 | EKVX | MDA-MB-435 | OVCAR-3 | T47D | SNB-19 | TK-10 | SK-MEL-2 | HCC 2998 | PC-3 | NCI-H460 | UACC-62 | OVCAR-5 | CAKI-1 | DU-145 | NCI-H522 | MOLT-4 | NCI/ADR-RES | IGROV-1 | SN12C | OVCAR-4 | SK-OV-3 | RPMI-8226 | MCF7 | HCT-15 | Hs-578T | SW-620 | NCI-H226

CC[C@H](C)C(=O)O[C@@H]1[C@H]2C(=O)[C@](C)([C@H]3CC[C@@]4(C)[C@H](c5ccoc5)OC(=O)C[C@]45O[C@]35[C@@H]2OC(=O)C(C)C)[C@@H](CC(=O)OC)C1(C)C
inactive: UACC-257 | SK-MEL-28 | MDA-MB-231 | KM12 | CCRF-CEM | RXF 393 | SF-539 | NCI-H23 | K562 | LOX IMVI | HCT-116 | A549 | BT-549 | SF-268 | HT-29 | ACHN | SK-MEL-5 | COLO 205 | U-251 | 786-0 | HL-60(TB) | OVCAR-8 | SF-295 | SR | HOP-92 | NCI-H322M | M14 | A498 | UO-31 | SNB-75 | HOP-62 | EKVX | MDA-MB-435 | OVCAR-3 | T47D | SNB-19 | TK-10 | SK-MEL-2 | HCC 2998 | PC-3 | NCI-H460 | UACC-62 | OVCAR-5 | CAKI-1 | DU-145 | NCI-H522 | MOLT-4 | NCI/ADR-RES | IGROV-1 | SN12C | OVCAR-4 | SK-OV-3 | RPMI-8226 | MCF7 | HCT-15 | Hs-578T | SW-620 | NCI-H226
